Data from ChEMBL document CHEMBL5260843 (J Med Chem, 2019).
The source made the active and inactive calls. No cut-off for these calls is given here.

Key:
[1] = molecular target: DCN1-like protein 1/NEDD8-conjugating enzyme Ubc12 (Homo sapiens, UniProt Q96GG9); experiment: Inhibition of GST-tagged DCN1 PONY domain (unknown origin)/human N-terminal acetylated UBC12 (1 to 12 residues) protein-protein interaction incubated for 1 hr by HTRF analysis; assay type: protein assay
MGC-803 [2] = experiment: Induction of ROS generation in human MGC-803 cells at 1 uM incubated for 24 hrs by DCFH-DA staining based flow cytometry analysis (reference value: 1.4%); assay type: functional
MGC-803 [3] = experiment: Inhibition of cullin2 neddylation in UBC/DCN1 overactivated human MGC-803 cells at 0.3 to 10 uM incubated for 24 hrs by Western blot analysis; assay type: cell-based; conditions: dose 0.3-10 µM
Outline: (§1)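 Cells in 6-well plates were exposed to compound for 24 h. MGC-803 were grown in DMEM and KYSE70 in RPMI 1640, both with 10% FBS at 37 °C and 5% CO2. Lysates were made in RIPA with protease inhibitors and quantified by BCA. 30 μg protein was run on 8% SDS-PAGE and blotted to nitrocellulose. Primary antibodies were applied overnight at 4 °C, then HRP secondaries, with ECL and film detection. GAPDH was the loading control. Run three times.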

MGC-803 [4] = experiment: Induction of ROS generation in human MGC-803 cells at 3 uM incubated for 24 hrs by DCFH-DA staining based flow cytometry analysis (reference value: 1.4%); assay type: functional
MGC-803 [5] = experiment: Induction of ROS generation in human MGC-803 cells at 0.3 uM incubated for 24 hrs by DCFH-DA staining based flow cytometry analysis (reference value: 1.4%); assay type: functional
Cullin-5 (Homo sapiens) = molecular target: T1, Cullin-5 (Homo sapiens) (UniProt Q93034); experiment: Inhibition of cullin5 neddylation in UBC/DCN1 overactivated human MGC-803 cells at 0.3 to 10 uM incubated for 24 hrs by Western blot analysis; assay type: cell-based; conditions: dose 0.3-10 µM; outline: as §1
T1 sequence (whole entry): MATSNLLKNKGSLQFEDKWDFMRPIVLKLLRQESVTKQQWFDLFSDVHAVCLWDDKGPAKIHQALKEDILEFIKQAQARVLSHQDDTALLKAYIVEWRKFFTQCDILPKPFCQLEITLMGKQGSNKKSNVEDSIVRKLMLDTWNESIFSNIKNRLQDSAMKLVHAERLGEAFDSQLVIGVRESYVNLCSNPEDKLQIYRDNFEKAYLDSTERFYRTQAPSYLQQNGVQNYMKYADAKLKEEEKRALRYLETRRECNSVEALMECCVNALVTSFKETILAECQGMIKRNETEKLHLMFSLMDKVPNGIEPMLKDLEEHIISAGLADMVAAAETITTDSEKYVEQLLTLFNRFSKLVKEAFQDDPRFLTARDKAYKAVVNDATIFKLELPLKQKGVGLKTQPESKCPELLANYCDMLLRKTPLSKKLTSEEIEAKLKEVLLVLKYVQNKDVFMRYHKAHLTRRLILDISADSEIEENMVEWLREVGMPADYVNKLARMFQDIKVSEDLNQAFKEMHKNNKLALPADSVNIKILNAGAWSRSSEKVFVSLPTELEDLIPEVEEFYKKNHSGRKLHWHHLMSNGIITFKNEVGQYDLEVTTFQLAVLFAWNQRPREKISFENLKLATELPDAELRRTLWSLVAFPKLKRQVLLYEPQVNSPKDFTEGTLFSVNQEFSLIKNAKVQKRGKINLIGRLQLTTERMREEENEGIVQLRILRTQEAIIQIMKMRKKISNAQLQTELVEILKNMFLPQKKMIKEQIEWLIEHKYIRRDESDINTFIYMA

Cullin-1 (Homo sapiens) = Cullin-1 (Homo sapiens) (UniProt Q13616); experiment: Inhibition of cullin1 neddylation in UBC/DCN1 overactivated human MGC-803 cells at 0.3 to 10 uM incubated for 24 hrs by Western blot analysis; assay type: cell-based; conditions: dose 0.3-10 µM; outline: as §1
Cullin-1 (Homo sapiens), sequence (Q13616 whole entry): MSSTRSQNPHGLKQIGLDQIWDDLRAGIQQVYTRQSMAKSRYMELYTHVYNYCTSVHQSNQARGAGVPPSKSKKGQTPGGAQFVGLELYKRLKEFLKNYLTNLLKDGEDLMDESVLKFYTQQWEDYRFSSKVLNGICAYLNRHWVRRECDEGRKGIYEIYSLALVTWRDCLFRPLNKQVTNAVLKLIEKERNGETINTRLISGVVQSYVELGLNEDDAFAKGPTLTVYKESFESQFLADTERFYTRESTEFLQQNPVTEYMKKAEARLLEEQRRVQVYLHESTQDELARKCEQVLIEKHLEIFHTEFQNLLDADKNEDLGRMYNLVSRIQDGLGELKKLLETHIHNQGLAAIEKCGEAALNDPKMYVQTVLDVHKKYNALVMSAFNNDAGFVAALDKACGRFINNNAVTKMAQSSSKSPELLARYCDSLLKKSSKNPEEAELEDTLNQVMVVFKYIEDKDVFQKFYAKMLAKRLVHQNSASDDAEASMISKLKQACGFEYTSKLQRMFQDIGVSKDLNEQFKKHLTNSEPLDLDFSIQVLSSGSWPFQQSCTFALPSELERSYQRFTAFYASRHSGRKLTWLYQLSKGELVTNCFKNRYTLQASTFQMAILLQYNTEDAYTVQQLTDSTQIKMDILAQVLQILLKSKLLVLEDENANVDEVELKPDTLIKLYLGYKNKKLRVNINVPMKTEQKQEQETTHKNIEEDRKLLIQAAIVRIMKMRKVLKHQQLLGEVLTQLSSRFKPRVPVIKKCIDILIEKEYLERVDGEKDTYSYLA

MGC-803 [6] = experiment: Inhibition of cullin3 neddylation in UBC/DCN1 overactivated human MGC-803 cells at 0.3 to 10 uM incubated for 24 hrs by Western blot analysis; assay type: cell-based; conditions: dose 0.3-10 µM; outline: as §1
Cullin-4B (Homo sapiens) = Cullin-4B (Homo sapiens) (UniProt Q13620); experiment: Inhibition of cullin4B neddylation in UBC/DCN1 overactivated human MGC-803 cells at 0.3 to 10 uM incubated for 24 hrs by Western blot analysis; assay type: cell-based; conditions: dose 0.3-10 µM; outline: as §1
Cullin-4B (Homo sapiens), sequence (Q13620 whole entry): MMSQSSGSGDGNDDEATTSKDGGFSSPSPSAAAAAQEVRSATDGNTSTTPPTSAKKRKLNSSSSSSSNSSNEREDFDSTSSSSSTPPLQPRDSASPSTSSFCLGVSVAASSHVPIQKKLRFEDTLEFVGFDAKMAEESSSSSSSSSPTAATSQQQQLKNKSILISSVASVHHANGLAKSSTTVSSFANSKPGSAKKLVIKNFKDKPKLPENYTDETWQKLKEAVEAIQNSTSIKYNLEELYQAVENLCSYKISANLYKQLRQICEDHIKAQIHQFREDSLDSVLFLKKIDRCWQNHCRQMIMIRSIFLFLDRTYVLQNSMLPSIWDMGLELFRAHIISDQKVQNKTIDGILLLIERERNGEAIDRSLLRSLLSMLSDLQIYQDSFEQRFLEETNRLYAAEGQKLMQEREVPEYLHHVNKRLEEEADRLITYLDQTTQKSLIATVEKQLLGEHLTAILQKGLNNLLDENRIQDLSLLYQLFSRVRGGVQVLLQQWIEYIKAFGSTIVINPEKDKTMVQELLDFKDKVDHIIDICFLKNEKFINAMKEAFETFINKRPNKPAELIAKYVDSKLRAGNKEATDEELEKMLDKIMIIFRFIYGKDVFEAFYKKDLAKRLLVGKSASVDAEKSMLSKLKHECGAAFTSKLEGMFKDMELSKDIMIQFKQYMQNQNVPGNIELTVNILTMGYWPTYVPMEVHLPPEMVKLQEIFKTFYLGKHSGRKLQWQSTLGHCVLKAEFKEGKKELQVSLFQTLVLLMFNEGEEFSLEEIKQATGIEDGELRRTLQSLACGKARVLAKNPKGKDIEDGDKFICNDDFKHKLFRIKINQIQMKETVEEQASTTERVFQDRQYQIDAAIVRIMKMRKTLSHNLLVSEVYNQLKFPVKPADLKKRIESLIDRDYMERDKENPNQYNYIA

Cullin-4A (Homo sapiens) = Cullin-4A (Homo sapiens) (UniProt Q13619); experiment: Inhibition of cullin4A neddylation in UBC/DCN1 overactivated human MGC-803 cells at 0.3 to 10 uM incubated for 24 hrs by Western blot analysis; assay type: cell-based; conditions: dose 0.3-10 µM; outline: as §1
Cullin-4A (Homo sapiens), sequence (Q13619 whole entry): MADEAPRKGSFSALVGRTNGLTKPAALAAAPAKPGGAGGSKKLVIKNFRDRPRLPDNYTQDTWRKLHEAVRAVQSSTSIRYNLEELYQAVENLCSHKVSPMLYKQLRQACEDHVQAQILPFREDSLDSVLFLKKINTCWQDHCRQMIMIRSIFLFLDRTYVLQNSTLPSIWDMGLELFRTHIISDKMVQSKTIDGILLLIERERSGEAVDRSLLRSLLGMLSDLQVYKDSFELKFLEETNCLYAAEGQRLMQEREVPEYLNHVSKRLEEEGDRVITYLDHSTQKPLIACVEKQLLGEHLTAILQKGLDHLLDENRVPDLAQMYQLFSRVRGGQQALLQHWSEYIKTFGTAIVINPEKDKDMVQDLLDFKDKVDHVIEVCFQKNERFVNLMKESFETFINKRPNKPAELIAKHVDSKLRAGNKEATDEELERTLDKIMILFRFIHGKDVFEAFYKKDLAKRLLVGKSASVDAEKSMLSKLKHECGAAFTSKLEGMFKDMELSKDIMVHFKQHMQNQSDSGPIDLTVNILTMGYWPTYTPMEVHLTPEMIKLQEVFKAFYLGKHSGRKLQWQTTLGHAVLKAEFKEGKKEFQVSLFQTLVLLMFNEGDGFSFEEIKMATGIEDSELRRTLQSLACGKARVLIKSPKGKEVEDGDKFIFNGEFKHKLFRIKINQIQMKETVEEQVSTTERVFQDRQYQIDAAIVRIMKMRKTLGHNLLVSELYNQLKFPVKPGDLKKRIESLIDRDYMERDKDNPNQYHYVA

DCN1-like protein 1/NEDD8-conjugating enzyme Ubc12, sequence (Q96GG9 whole entry, the tested form may be a part): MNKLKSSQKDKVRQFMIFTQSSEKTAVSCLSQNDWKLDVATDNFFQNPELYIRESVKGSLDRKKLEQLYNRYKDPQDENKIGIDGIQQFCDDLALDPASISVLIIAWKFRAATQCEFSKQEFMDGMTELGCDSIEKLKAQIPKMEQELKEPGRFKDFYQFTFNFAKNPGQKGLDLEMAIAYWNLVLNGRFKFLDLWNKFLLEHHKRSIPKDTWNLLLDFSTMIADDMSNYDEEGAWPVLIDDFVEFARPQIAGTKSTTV
DCN1-like protein 1/NEDD8-conjugating enzyme Ubc12, sequence (P61081 whole entry, further chain, the tested form may be a part): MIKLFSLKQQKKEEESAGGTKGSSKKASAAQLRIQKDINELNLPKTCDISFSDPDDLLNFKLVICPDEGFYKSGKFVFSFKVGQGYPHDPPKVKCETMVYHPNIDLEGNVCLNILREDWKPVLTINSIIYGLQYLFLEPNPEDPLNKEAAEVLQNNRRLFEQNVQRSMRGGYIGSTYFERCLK

In the case of `C#CCSc1nc2nc(-c3ccccc3)cc(Sc3nnnn3CCN(C)C)n2n1`, the IC50 [1] is reported as 79 nM.

`Cc1cc(Sc2nnnn2CCN(C)C)n2nc(SCCc3ccccc3)nc2n1` was tested, and the IC50 [1] was 438 nM.

Compound `Cc1cc(Sc2nnnn2CCN(C)C)n2nc(SCc3cccc(Br)c3)nc2n1` has an IC50 [1] of 195 nM.

Compound `Cc1cc(Sc2nnnn2CCN(C)C)n2nc(SCc3ccc(F)cc3)nc2n1` has an IC50 [1] of 16 nM.

In the case of `Cc1cc(Sc2nnnn2CCN(C)C)n2nc(SCc3ccc([N+](=O)[O-])cc3)nc2n1`, the IC50 [1] is reported as 39 nM.

In the case of `Cc1cc(Sc2nnnn2CCN(C)C)n2nc(SCc3ccccc3[N+](=O)[O-])nc2n1`, the IC50 [1] is reported as 24 nM.

`Cc1cc(Sc2nnnn2CCN(C)C)n2nc(SCc3cccc4ccccc34)nc2n1` showed an IC50 [1] of 209 nM.

`Cc1cc(Sc2nnnn2CCN(C)C)n2nc(SCc3cc(=O)oc4c3ccc3ccccc34)nc2n1` gave an IC50 [1] of 309 nM.

`Cc1ccc(CSc2nc3nc(C)cc(Sc4nnnn4CCN(C)C)n3n2)cc1` was tested, and the IC50 [1] was 78 nM.

`CCCCCc1c(C)nc2nc(SCc3ccc(Cl)cc3)nn2c1Sc1nnnn1CCN(C)C.Cl` was tested, and the Activity (MGC-803 [2]) was 2.6%, the inhibition (MGC-803 [3]) was “inactive” and the Activity (MGC-803 [4]) was 0.7%. The Activity (MGC-803 [5]) was 2.5%, the IC50 [1] was greater than 50000 nM and the inhibition (Cullin-5 (Homo sapiens)) was “inactive”. The inhibition (Cullin-1 (Homo sapiens)) was “inactive”, the inhibition (MGC-803 [6]) was “inactive” and the inhibition (Cullin-4B (Homo sapiens)) was “inactive”. For the same compound, the inhibition (Cullin-4A (Homo sapiens)) was “inactive”.

Work on `CN(C)CCn1nnnc1Sc1cc(C2CC2)nc2ncnn12` yielded an IC50 [1] of 127 nM.

With `Cc1nc2nc(SCc3ccc(Cl)cc3)nn2c(Sc2nnnn2CCN(C)C)c1C` the IC50 [1] was 3360 nM.

Work on `Cc1cc(Sc2nnnn2CCN(C)C)n2nc(SCC3CCCCC3)nc2n1` yielded an IC50 [1] of 58 nM.

`Cc1cc(Sc2nnnn2CCN(C)C)n2nc(SCc3ccc(Br)cc3)nc2n1` was tested, and the IC50 [1] was 15 nM.

`CN(C)CCn1nnnc1Sc1cc(-c2ccccc2)nc2ncnn12` was tested, and the IC50 [1] was 130 nM.

`Cc1cc(Sc2nnnn2CCN(C)C)n2nc(SCc3ccc(C(F)(F)F)cc3)nc2n1` was tested, and the IC50 [1] was 186 nM.

Compound `CN(C)CCn1nnnc1Sc1ncnc2ccsc12` has an IC50 [1] greater than 50000 nM.

`Cc1cc(Sc2nnnn2CCN(C)C)n2nc(SCc3c(Cl)cccc3Cl)nc2n1` gave an IC50 [1] of 192 nM.

`C#CCSc1nc2nc(C)cc(Sc3nnnn3CCN(C)C)n2n1` showed an IC50 [1] of 67 nM.

Work on `Cc1cc(Sc2nnnn2CCN(C)C)n2nccc2n1` yielded an IC50 [1] of 4210 nM.

Work on `Cc1cc(Sc2nnnn2CCN(C)C)n2ncnc2n1` yielded an IC50 [1] of 51 nM.

Compound `Cc1cc(Sc2nnnn2CCN(C)C)n2nc(SCc3ccccc3)nc2n1` has an IC50 [1] of 22 nM.

Work on `Cc1cc(Sc2nnnn2CCN(C)C)n2nc(SCCCc3ccccc3)nc2n1` yielded an IC50 [1] of 532 nM.
